Compounds with a hit are over-represented: about 4.1% of the library has one in this group of screens.
ATG4B inh: inhibitors of human ATG4B cysteine protease | Q9Y4P1 | ATG4B cleavage of LC3-PLA2, NBD-HPC fluorescence, 1 h | inhibition, % at 8.33 µM | hit rate 0.51% among 340,000 | AID 504462; in the data active means inhibition above about 40%
Target sequence (Q9Y4P1 whole entry, looked up): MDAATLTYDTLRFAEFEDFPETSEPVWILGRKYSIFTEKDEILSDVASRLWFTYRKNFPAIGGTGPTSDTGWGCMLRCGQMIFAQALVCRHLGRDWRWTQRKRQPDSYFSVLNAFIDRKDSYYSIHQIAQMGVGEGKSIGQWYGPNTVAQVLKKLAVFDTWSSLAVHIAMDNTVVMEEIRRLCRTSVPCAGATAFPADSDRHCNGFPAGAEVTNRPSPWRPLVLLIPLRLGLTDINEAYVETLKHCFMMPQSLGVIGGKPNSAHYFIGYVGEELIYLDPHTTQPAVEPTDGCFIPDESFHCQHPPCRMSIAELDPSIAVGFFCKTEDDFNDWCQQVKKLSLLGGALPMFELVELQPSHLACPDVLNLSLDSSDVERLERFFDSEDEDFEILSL
MPTP block: inhibitors of mitochondrial permeability transition pore; isolated mouse mitochondria, Ca2+ swelling absorbance, 30 min; inhibition, % at 10 µM; hit rate 1.4% among 360,000; AID 602449;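 active means inhibition of 50% or more, scaled per plate between neutral and stimulator controls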;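 further: 0% = DMSO wells given calcium and 100% = 1 mM EGTA wells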
MC4R ag barr: activates human MC4R beta-arrestin recruitment; U2OS MC4R beta-arrestin complementation, luminescence; percent of melanotan II response, DMSO zero; activation, % at 8.9 µM; hit rate 0.98% among 360,000; AID 540308;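 active means activation above a per-plate cutoff, the mean activation of sample wells on that plate plus 3 SD, cut at about 8% in these data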
Target sequence (P32245 whole entry, looked up): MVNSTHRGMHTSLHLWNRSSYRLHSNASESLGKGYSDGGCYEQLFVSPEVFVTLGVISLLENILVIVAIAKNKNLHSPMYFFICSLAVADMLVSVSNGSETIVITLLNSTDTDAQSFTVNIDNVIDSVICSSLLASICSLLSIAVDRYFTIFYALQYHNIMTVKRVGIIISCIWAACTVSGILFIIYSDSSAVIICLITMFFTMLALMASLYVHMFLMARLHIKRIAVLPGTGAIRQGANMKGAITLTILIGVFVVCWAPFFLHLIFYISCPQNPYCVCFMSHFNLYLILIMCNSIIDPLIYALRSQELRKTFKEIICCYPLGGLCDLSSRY
SMARCA2 activ: increases SMARCA2 function in MMTV reporter cells; MG213 cells, MMTV-luciferase reporter, dexamethasone, overnight; activation, % at 9.1 µM; hit rate 1% among 370,000; in the data active means activation above about 7.8%;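 further: 0% = vehicle wells and 100% = reference activator wells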
MC4R antagonist: human MC4R antagonism in cAMP assay. P32245. MC4R-expressing cells, MTII-stimulated cAMP, LANCE TR-FRET. inhibition, % at 6.5 µM. hit rate 0.48% among 360,000;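 active means inhibition above its plate's cutoff, the mean of tested wells on that plate plus 3 SD, cut at about 29% in these data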;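 further: 0% = Melanotan II alone and 100% = Melanotan II plus saturating MCL0020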
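System: U2OS cells stably expressing human melanocortin 4 receptor (MC4R). Reagent: Melanotan II challenge after compound preincubation. Doses: 6.5 µM. Times: 30-min compound, 1-h challenge, 1-h detection, room temperature. Measured by: TR-FRET with Eu-cAMP and labeled anti-cAMP, 671 nm. Replicates: singlicate.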
SMARCA2 act conf: confirmation of SMARCA2 (BRM) function activators | shares compounds with SMARCA2 activ | MG213 cells, MMTV-luciferase with dexamethasone, luminescence, overnight; MG213 cells expressing E1A, Rb sequestered; DMSO wells 0%, reference activator 100% | activation, % at 9.1 µM | hit rate 30% among 3,500 | AID 652260;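 active means activation above its plate's cutoff, the mean activation of tested wells plus 3 SD, cut at about 7.9% in these data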
GAL4-VP16 Luc: counter-screen for SMARCA2 activators: GAL4-VP16 luciferase reporter activation; shares compounds with SMARCA2 activ; HEK293 GAL4-VP16 pG5luc reporter, luciferase luminescence; scaled: DMSO wells 0%, SAHA wells 100%; activation, % at 9.1 µM; hit rate 41% among 3,500;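 active means activation above the solvent-only control well mean plus 3 SD, averaged across control plates, cut at about 5.2% in these data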
* hit, by the source's call; nt = no result shown.

SMILES	ATG4B inh	MPTP block	MC4R ag barr	SMARCA2 activ	MC4R antagonist	SMARCA2 act conf	GAL4-VP16 Luc
O=C1NCCN1CCN1CCC(c2cn(-c3ccc(F)cc3)c3ccc(Cl)cc23)CC1	nt	nt	nt	-5.4	nt	nt	nt
C#CCN1CC(N(C)CCOC(=O)c2cc(C)cc(C)c2)CS1(=O)=O (stereo unspecified)	nt	nt	nt	-4.0	nt	nt	nt
COc1ccc(CCNC(=O)c2cc3c(=O)n4ccccc4nc3n(C3CCCCC3)c2=N)cc1OC	-7.8	-2.9	5.9	11.8*	-1.2	5.8	1.8
Cc1ccc(S(=O)(=O)N2CCN(C(=O)c3cccn3C)CC2)cc1	nt	nt	nt	-3.8	nt	nt	nt
O=C(OCc1c(-c2ccccc2)ncc2ccccc12)N1CCOCC1	-11.1	-1.7	-0.8	9.6*	1.6	7.3	1.9
COc1ccccc1Nc1nc(N)nc(CSC(=S)N2CCN(c3ccccc3)CC2)n1	1.5	1.9	2.2	8.7*	1.2	-6.8	-0.1
CCOC(=O)C1=C(C(=O)OCC)C2N(Cc3ccc(C#N)cc3)c3ccccc3[C@@]23C[C@@H](C(=O)OC)N(S(=O)(=O)c2ccccc2)C3=N1 (stereo partly specified)	nt	nt	nt	-4.2	nt	nt	nt
C[C@H](CO)N1C[C@H](C)[C@@H](CN(C)C(=O)Nc2cccc(F)c2)OCc2cn(nn2)CCCC1=O	nt	nt	nt	-2.8	nt	nt	nt
COc1ccc(CSc2nc3ccccc3c(=O)[nH]2)cc1F	-6.1	0.4	-0.7	-1.1	6.5	nt	nt
O=C(Nc1ccc2c(c1)OCCO2)C(=S)NCc1ccccc1	10.3	1.3	-1.6	9.7*	11.5	4.5	3.6
COc1cc(Nc2c3ccccc3nc3ccccc23)cc(OC)c1OC	-0.7	0.7	-1.6	8.2*	-4.9	30.5*	0.9
Cc1cccc(C)c1NC(=S)NC(C)CCc1ccccc1 (stereo unspecified)	3.4	-17.1	1.3	-0.1	3.0	nt	nt
Cc1ccc(C)c(C(=O)Cn2ncc(Cl)c(Cl)c2=O)c1	1.3	-0.9	-2.0	30.0*	21.3	-13.9	1.1
CCOC(=O)CC[C@@H]1CC[C@]2(CCCN(S(=O)(=O)c3ccccc3)C2)O1	nt	nt	nt	-3.3	nt	nt	nt
O=C(CNc1ccc(Br)cc1)c1ccc(Br)s1	0.3	-0.4	1.4	9.3*	19.0	10.1*	3.0
Nn1c(SCc2ccccc2)nc2ccccc21	5.3	-2.3	3.9	11.5*	-5.0	8.8*	14.1*
CCCCCN1CCCCC(NC(=O)Cc2ccccc2)C1=O (stereo unspecified)	nt	nt	nt	-0.7	nt	nt	nt
CC(C)CN=c1cc(-c2ccccc2)oc2ccc(Cl)cc12	6.9	3.3	0.3	5.5	-3.7	nt	nt
COc1ccc(C(=O)N/N=C/c2cccnc2)cc1	8.5	-1.5	1.1	10.9*	20.9	3.5	1.6
Cc1cccc(CS(=O)(=O)c2ncc(Cl)c(C(=O)Nc3c(C)cccc3C)n2)c1	-15.9	1.5	-5.9	-12.9	27.5	nt	nt
O=C(Nc1ccc(F)cc1F)c1cc(-c2ccc(Cl)cc2)nc2ccccc12	nt	nt	nt	-0.1	nt	nt	nt
CCCc1cnc(N2CCN(C(=S)NC)CC2)nc1	-7.0	-1.0	0.5	8.4*	-5.8	7.0	7.7*
CCc1nc2ccccc2nc1N1CCN(S(=O)(=O)c2ccc(Cl)cc2)CC1	4.8	0.6	2.4	9.4*	5.7	-3.2	0.3
CCC/C(=N\NC(=O)C1CC1)c1ccccc1	-3.2	-0.7	0.3	8.1*	16.1	0.2	-0.4
COC(=O)C1=C(C)N(Cc2ccccc2C(F)(F)F)C(=NCc2ccc(OC)cc2)NC1c1ccccc1C(F)(F)F (stereo unspecified)	nt	nt	nt	-4.8	nt	nt	nt
SMILES	ATG4B inh	MPTP block	MC4R ag barr	SMARCA2 activ	MC4R antagonist	SMARCA2 act conf	GAL4-VP16 Luc
CCSc1nnc(NC(=O)c2ccccc2)s1	6.8	-0.1	-1.6	10.7*	2.4	5.3	5.5*
Cc1cc(-c2ccco2)c(C#N)c2nc3ccccc3n12	1.6	-2.1	2.5	12.3*	-4.1	41.3*	6.5*
Cc1cc2cc3c(cc2nc1SCC(=O)N1CCOCC1)OCO3	-0.7	0.5	-0.2	8.4*	3.5	0.6	-1.1
COc1ccc(C(=O)Nc2nnc(SCC(=O)NC3CC3)s2)cc1	-0.9	-0.1	-0.7	8.2*	-0.4	7.4	12.7*
CCN(CC)CCOc1ccc2c(c1)C(=NO)c1cc(OCCN(CC)CC)ccc1-2	-8.2	0.6	-1.3	23.4*	-8.9	75.8*	0.0
NC(=O)CC(NC(=O)c1ccccc1)c1ccc(NCc2ccc(F)c(F)c2)c([N+](=O)[O-])c1 (stereo unspecified)	-8.3	1.3	-1.2	-0.4	3.9	nt	nt
c1ccc(CSc2ccc(-c3ccco3)nn2)cc1	5.1	2.1	-2.4	10.2*	12.1	8.3*	8.5*
CSc1nc(Cl)cc(Nc2ccc(O)cc2)n1	-1.8	0.7	-3.9	14.2*	-11.6	5.9	3.8
O=C(N/N=C/c1cccc2ccccc12)c1cccnc1	-28.6	0.6	-1.2	9.1*	-16.3	0.9	2.5
O=C(COC(=O)/C=C/c1ccc(Cl)cc1Cl)NCC1CCCO1 (stereo unspecified)	-0.8	-0.3	-0.2	8.7*	4.1	1.8	-0.2
COc1cccc(N=Nc2ccc3ccccc3c2O)c1	11.8	8.8	-1.3	8.0*	8.9	2.6	5.6*
C/C(NC(=O)c1ccccc1)=C1/C(=O)CC2C1C2(C)C (stereo unspecified)	6.1	-0.9	1.0	8.0*	-7.7	18.8*	5.0
CCOC(=O)C1=NOC(C(=O)NC2CCCC2)(C(=O)C2CC2)C1 (stereo unspecified)	nt	nt	nt	-1.7	nt	nt	nt
CCC/C(=N\NC(=O)C1CC1)c1ccc(Br)cc1	2.2	-0.1	-0.9	-1.6	1.9	nt	nt
O=S(=O)(Nc1ccc(-n2cccc2)cc1)c1ccc(Cl)c(Cl)c1	-20.7	37.5	5.7	-3.7	-4.0	nt	nt
CC(=O)Nc1cc(-c2cccc(C(=O)NCCN(C)C)c2)cn2c(-c3ccccc3)cnc12	nt	20.4	2.2	-1.4	11.1	nt	nt
O=C(Nc1cccc(Cl)c1)Nc1ccon1	-0.4	17.5	-3.0	1.1	-3.2	nt	nt
CCC[C@H](/C=C/C(=O)OC(C)(C)C)Sc1ccc(OC)cc1	nt	nt	nt	5.4	nt	nt	nt
FC(F)(F)c1ccccc1Cc1c(-c2ccco2)nc2c3ccccc3ccn12	nt	nt	nt	3.6	nt	nt	nt
CC(NCC(O)COc1ccc2ccccc2c1)c1ccccc1 (stereo unspecified)	13.2	1.5	4.1	-2.5	-6.8	nt	nt
O=C1CCc2cc(S(=O)(=O)N3CCN(c4ccccc4Cl)CC3)ccc2N1	nt	nt	nt	1.0	nt	nt	nt
CCc1ccc2cc3c(cc2n1)C(=O)c1ccccc1-3	nt	0.9	nt	8.6*	nt	12.1*	13.3*
